# Experimental data collected from several papers.
# Compare with care: the assays were run in different laboratories.
# Effect on: cell growth or viability
Structure (SMILES),cell line,method,tested at,time,quantity,result
O=C1CCc2ccccc2C(=O)c2ccccc2N1,L6,,,,IC50,230 µM
CCc1cc(CN2CCc3cc(OS(N)(=O)=O)c(OC)cc3C2)cc(CC)c1CC,CNSSF-539,SRB,,,GI50,916 nM
O=C1CCc2c(O)cccc2C(=O)Nc2ccccc21,L6,,,,IC50,210 µM
CCOC(=O)n1ccn(C)c1=S,GISTT1,resazurin,,72 h,IC50,< 0.07 µM
N#Cc1ccc2c(c1)CCC(=O)c1ccccc1NC2=O,L6,,,,IC50,150 µM
COc1cc2c(cc1O)CCN(Cc1cc(Br)c(OC)c(OC)c1)C2,CNSSF-539,SRB,,,GI50,177 nM
CC(C)C[C@H](NC(=O)[C@H](Cc1ccccc1)NC(=O)c1cnccn1)B(O)O,GISTT1,,,72 h,IC50,0.006 µM
O=C1Nc2ccc(C(=O)N3CCOCC3)cc2C(=O)CCc2ccccc21,L6,,,,IC50,> 270 µM
CN(C)c1ccc(C(=C2C=CC(=[N+](C)C)C=C2)c2ccc(N(C)C)cc2)cc1,GISTT1,resazurin,,72 h,IC50,0.52 µM
COc1cc(CN2CCc3cc(O)ccc3C2)cc(OC)c1OC,CNSSF-539,SRB,,,GI50,36 nM
CN(C)CCCn1c2c(c3ccncc3c1=O)C(=O)c1ccccc1-2,CNSSF-539,SRB,,,GI50,708 nM
CC(=O)Nc1cccc(-n2c(=O)n(C3CC3)c(=O)c3c(Nc4ccc(I)cc4F)n(C)c(=O)c(C)c32)c1,SW1417,resazurin,780 pM,72 h,viability,99.6%
